System: IGROV-1/Pt1 (Homo sapiens)
Assay: Growth inhibition of human IGROV1/Pt1 cells after 72 hrs
Conditions: IGROV-1/Pt1, 72 h

Structure (SMILES)	IC50 [µM]
NNC(=O)/C=C/c1ccc(-c2ccccc2)cc1	25.1
NNC(=O)N/C=C/c1ccc(-c2ccccc2)cc1	26.7
O=C(NO)N/C=C/c1ccc(-c2ccccc2)cc1	6.7
O=C(N/C=C/c1ccc(-c2ccccc2)cc1)NOCc1ccccc1	> 50
CC(=O)SCC(=O)/C=C/c1ccc(-c2ccccc2)cc1	18.7
N#CSC/C=C/c1ccc(-c2ccccc2)cc1	58.1
O=C1/C(=C/c2ccc(-c3ccccc3)cc2)CCN1O	> 60
O=C(/C=C/c1ccc(-c2ccccc2)cc1)NO	4
O=C(CCCCCCC(=O)Nc1ccccc1)NO [VORINOSTAT]	2.2

System: IGROV-1
Assay: Growth inhibition of human IGROV1 cells after 72 hrs
Format: functional, cell-based
Conditions: IGROV-1, 72 h
In short: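 Cells exposed to compound for 72 h. Growth inhibition read by cell counting. IC50 (concentration giving 50% inhibition of cell growth) taken from dose–response curves. Values are means ± SD of three independent experiments.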

Structure (SMILES)	IC50 [µM]
NNC(=O)/C=C/c1ccc(-c2ccccc2)cc1	7.6
NNC(=O)N/C=C/c1ccc(-c2ccccc2)cc1	14.5
O=C(NO)N/C=C/c1ccc(-c2ccccc2)cc1	3.5
O=C(N/C=C/c1ccc(-c2ccccc2)cc1)NOCc1ccccc1	40
CC(=O)SCC(=O)/C=C/c1ccc(-c2ccccc2)cc1	26.4
N#CSC/C=C/c1ccc(-c2ccccc2)cc1	3.8
O=C1/C(=C/c2ccc(-c3ccccc3)cc2)CCN1O	> 60

System: not listed separately
Assay: cells
Format: functional, cell-based
Conditions: Homo sapiens, NB-4, 72 h

IC50 [µM]	Structure (SMILES)
> 10	O=C(O)/C=C/c1ccc(-c2ccccc2)cc1
7.1	NNC(=O)/C=C/c1ccc(-c2ccccc2)cc1
9.8	NNC(=O)N/C=C/c1ccc(-c2ccccc2)cc1
1.96	O=C(NO)N/C=C/c1ccc(-c2ccccc2)cc1
> 20	O=C(N/C=C/c1ccc(-c2ccccc2)cc1)NOCc1ccccc1
> 20	CC(=O)SCC(=O)/C=C/c1ccc(-c2ccccc2)cc1
> 20	N#CSC/C=C/c1ccc(-c2ccccc2)cc1
> 20	O=C1/C(=C/c2ccc(-c3ccccc3)cc2)CCN1O
0.9	O=C(/C=C/c1ccc(-c2ccccc2)cc1)NO

System: HCT-116
Assay: cells
Format: functional, cell-based
Conditions: Homo sapiens, HCT-116, 72 h

IC50 [µM]	Structure (SMILES)
> 20	O=C(O)/C=C/c1ccc(-c2ccccc2)cc1
11.9	NNC(=O)/C=C/c1ccc(-c2ccccc2)cc1
16.4	NNC(=O)N/C=C/c1ccc(-c2ccccc2)cc1
4	O=C(NO)N/C=C/c1ccc(-c2ccccc2)cc1
40	O=C(N/C=C/c1ccc(-c2ccccc2)cc1)NOCc1ccccc1
14	CC(=O)SCC(=O)/C=C/c1ccc(-c2ccccc2)cc1
12.6	N#CSC/C=C/c1ccc(-c2ccccc2)cc1
> 20	O=C1/C(=C/c2ccc(-c3ccccc3)cc2)CCN1O

Molecular target: Histone deacetylase 1 (Homo sapiens, UniProt Q13547)
Sequence (Q13547 whole entry): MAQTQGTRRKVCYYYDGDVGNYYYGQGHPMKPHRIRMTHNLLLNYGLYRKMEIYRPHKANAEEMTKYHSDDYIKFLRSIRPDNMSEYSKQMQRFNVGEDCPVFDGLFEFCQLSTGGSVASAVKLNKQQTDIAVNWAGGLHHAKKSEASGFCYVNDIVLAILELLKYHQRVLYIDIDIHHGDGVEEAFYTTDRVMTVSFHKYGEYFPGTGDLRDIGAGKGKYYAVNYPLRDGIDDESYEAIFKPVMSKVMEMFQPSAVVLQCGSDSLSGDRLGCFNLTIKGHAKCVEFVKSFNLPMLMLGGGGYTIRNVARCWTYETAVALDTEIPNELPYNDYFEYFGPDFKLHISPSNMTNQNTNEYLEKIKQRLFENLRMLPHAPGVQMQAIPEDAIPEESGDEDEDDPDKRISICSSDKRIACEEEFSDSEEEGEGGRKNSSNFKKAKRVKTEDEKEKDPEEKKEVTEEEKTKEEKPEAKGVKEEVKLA
Assay: Inhibition of HDAC1 (unknown origin)
Conditions: not given

IC50 [µM]	Structure (SMILES)
1.31	O=C(NO)N/C=C/c1ccc(-c2ccccc2)cc1

Molecular target: Histone deacetylase 2 (Homo sapiens, UniProt Q92769)
Sequence (Q92769 whole entry): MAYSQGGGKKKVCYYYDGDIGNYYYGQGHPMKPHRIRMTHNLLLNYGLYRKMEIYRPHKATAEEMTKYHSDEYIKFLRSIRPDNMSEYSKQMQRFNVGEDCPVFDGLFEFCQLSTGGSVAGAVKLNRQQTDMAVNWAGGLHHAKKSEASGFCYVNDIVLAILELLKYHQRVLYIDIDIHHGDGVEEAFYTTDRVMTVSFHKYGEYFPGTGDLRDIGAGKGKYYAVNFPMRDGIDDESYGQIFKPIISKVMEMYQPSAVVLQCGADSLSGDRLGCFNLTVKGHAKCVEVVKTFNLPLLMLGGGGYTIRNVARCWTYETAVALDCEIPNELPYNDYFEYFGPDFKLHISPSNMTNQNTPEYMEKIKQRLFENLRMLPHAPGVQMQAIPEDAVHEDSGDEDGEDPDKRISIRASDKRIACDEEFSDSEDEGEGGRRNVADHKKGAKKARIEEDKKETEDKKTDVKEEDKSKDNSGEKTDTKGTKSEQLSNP
Assay: Inhibition of human HDAC2 after 40 mins by fluorescence analysis
Conditions: not given

IC50 [µM]	Structure (SMILES)
> 5	O=C(O)/C=C/c1ccc(-c2ccccc2)cc1
> 5	NNC(=O)/C=C/c1ccc(-c2ccccc2)cc1
> 5	NNC(=O)N/C=C/c1ccc(-c2ccccc2)cc1
1.05	O=C(NO)N/C=C/c1ccc(-c2ccccc2)cc1
> 5	O=C(N/C=C/c1ccc(-c2ccccc2)cc1)NOCc1ccccc1
> 5	CC(=O)SCC(=O)/C=C/c1ccc(-c2ccccc2)cc1
> 5	N#CSC/C=C/c1ccc(-c2ccccc2)cc1
> 5	O=C1/C(=C/c2ccc(-c3ccccc3)cc2)CCN1O

Molecular target: T1, Protein deacetylase HDAC6 (Homo sapiens, UniProt Q9UBN7)
T1 sequence (Q9UBN7 whole entry): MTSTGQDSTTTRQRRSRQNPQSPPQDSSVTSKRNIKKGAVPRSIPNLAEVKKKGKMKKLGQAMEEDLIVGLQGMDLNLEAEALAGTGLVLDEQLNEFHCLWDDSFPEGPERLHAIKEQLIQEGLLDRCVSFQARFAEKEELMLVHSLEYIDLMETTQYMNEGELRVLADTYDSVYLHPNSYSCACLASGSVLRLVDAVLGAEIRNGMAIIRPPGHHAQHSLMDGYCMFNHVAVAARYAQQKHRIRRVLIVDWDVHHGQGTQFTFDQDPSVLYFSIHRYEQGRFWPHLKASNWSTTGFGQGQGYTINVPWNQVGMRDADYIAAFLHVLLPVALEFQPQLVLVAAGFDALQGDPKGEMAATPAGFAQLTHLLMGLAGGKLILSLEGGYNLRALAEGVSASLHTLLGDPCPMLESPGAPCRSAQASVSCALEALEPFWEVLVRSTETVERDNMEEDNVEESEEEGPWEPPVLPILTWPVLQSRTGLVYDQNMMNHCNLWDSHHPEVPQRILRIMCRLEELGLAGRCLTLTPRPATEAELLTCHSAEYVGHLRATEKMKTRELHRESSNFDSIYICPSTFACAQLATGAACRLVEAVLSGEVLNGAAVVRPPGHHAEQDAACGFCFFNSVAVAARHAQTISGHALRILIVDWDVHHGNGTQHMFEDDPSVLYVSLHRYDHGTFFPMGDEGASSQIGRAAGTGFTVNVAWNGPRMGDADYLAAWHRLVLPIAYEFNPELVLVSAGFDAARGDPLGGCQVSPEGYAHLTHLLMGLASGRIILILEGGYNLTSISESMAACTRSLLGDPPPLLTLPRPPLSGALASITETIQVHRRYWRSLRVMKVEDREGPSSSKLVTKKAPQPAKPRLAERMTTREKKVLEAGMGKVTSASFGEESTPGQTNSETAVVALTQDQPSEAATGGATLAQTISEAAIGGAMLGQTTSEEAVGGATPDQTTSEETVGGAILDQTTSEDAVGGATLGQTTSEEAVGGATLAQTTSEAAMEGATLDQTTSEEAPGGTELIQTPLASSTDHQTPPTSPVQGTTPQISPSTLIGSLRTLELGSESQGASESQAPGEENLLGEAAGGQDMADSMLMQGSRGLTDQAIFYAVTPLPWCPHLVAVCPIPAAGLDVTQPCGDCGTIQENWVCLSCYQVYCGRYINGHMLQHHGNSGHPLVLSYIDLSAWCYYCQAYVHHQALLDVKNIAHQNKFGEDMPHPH
Assay: Inhibition of HDAC6 (unknown origin)
Conditions: not given

IC50 [µM]	Structure (SMILES)
1.05	O=C(NO)N/C=C/c1ccc(-c2ccccc2)cc1

System: not listed separately
Assay: cells
Format: functional, cell-based
Conditions: Homo sapiens, NCI-H460, 72 h

IC50 [µM]	Structure (SMILES)
> 20	O=C(O)/C=C/c1ccc(-c2ccccc2)cc1
> 20	NNC(=O)/C=C/c1ccc(-c2ccccc2)cc1
> 20	NNC(=O)N/C=C/c1ccc(-c2ccccc2)cc1
9.5	O=C(NO)N/C=C/c1ccc(-c2ccccc2)cc1
> 20	O=C(N/C=C/c1ccc(-c2ccccc2)cc1)NOCc1ccccc1
> 20	CC(=O)SCC(=O)/C=C/c1ccc(-c2ccccc2)cc1
9.4	N#CSC/C=C/c1ccc(-c2ccccc2)cc1
> 20	O=C1/C(=C/c2ccc(-c3ccccc3)cc2)CCN1O
5.4	O=C(/C=C/c1ccc(-c2ccccc2)cc1)NO

From ChEMBL document CHEMBL3621129, “Investigation on the ZBG-functionality of phenyl-4-yl-acrylohydroxamic acid derivatives as histone deacetylase inhibitors” (Bioorg Med Chem Lett, 2015)
